Data from ChEMBL document CHEMBL3414433, “Discovery and profiling of a selective and efficacious Syk inhibitor” (J Med Chem, 2015).
The source made the active and inactive calls. The calls are words filed in the database; no cut-off is given here.

Legend:
[1] = Drug uptake in blood of Lewis rat collagen-induced arthritis model at 3 mg/kg, po qd administered on day 15 post immunization measured at 24 hrs on day 18; type: ADME, organism-based; set-up: dose 3 mg/kg, route oral; settings: read-out: Drug uptake
In short: (§1)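 Collagen-arthritic Lewis rats given 3, 10 or 30 mg/kg p.o. once daily from day 15; blood levels measured on day 18 (third day of treatment) at 4, 8 and 24 h after dosing.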

[2] = target: T1, Tyrosine-protein kinase receptor UFO (Homo sapiens, UniProt P30530); assay: Competitive binding affinity to human AXL
T1 sequence (P30530 whole entry): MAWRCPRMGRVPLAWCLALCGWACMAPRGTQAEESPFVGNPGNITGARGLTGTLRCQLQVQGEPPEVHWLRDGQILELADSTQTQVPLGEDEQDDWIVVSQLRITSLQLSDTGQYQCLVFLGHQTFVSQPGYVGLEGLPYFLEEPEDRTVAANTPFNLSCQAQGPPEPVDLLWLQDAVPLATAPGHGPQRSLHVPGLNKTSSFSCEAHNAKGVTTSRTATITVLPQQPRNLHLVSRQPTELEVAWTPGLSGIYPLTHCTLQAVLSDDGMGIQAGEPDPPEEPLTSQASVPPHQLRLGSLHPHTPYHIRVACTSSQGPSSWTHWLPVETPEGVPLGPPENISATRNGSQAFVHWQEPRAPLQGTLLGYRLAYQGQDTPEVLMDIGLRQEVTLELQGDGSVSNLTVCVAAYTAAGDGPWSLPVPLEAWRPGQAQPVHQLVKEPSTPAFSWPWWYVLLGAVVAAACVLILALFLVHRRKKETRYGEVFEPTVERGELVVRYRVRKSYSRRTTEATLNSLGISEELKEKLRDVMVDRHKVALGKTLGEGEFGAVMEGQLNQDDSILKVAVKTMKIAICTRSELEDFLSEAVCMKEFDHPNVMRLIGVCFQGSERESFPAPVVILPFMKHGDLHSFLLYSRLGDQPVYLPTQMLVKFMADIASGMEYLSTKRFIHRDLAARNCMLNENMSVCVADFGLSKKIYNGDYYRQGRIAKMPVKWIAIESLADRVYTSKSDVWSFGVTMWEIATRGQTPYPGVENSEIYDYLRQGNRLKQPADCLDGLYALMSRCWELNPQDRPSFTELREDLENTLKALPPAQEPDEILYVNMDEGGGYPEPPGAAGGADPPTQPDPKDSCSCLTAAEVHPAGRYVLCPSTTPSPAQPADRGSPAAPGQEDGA

Rattus norvegicus [3] = assay: In vivo inhibition of Syk in Lewis rat assessed as reduction in FcgR-induced SLP76 phosphorylation in peripheral blood monocytes at 3 to 30 mg/kg, po measured after 2 to 24 hrs; type: functional, organism-based; set-up: route oral
[4] = Drug uptake in Lewis rat blood at 22 mg/kg, po measured after 4 hrs; type: ADME, organism-based; set-up: dose 22 mg/kg, route oral; settings: read-out: Drug uptake
In short: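 Single oral dose of 22 mg/kg to Lewis rats; blood sampled at 2, 4 and 24 h after dosing for compound level and ex vivo FcγR-induced phospho-SLP76 in peripheral blood monocytes.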

[5] = Oral bioavailability in Beagle dog at 0.3 mg/kg; type: ADME, organism-based, Canis lupus familiaris; settings: in vivo
In short: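 Beagle dogs dosed one-in-one. The i.v. dose was 0.1 mg/kg in NMP/PEG200 (3:7), and the p.o. dose was 0.3 mg/kg in MC/water (0.5:99.5). Blood levels were followed after each route.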

Rattus norvegicus [6] = assay: Dose normalized AUC in Sprague-Dawley rat at 1 mg/kg, iv administered as cassette dosing; type: ADME, organism-based; set-up: dose 1 mg/kg, route intravenous; settings: in vivo
In short: (§2)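 Rat PK: i.v. 1 mg/kg in NMP/PEG200 (3:7); p.o. 3 mg/kg in CMC/water/Tween (0.5:99:0.5). Exposure values dose normalized.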

Rattus norvegicus [7] = assay: Antiarthritic activity in Lewis rat collagen-induced arthritis model assessed as reduction of inflammatory cell infiltration in hind paw at 3 to 30 mg/kg, po qd administered on day 15 post immunization measured after day 28 by Giemsa/safranin O staining-based assay; type: functional, organism-based
In short: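 Female Lewis rats (140−160 g), arthritis induced by porcine collagen immunization (day 0) and boost (day 7); rats with swollen joints randomized, dosed orally once daily from day 15 to day 28. Hind paws taken on day 28, fixed in 10% buffered formalin for 48 h, decalcified over 16 days, paraffin-embedded; 3 μm sections stained with Giemsa and safranin O and scored.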

Rattus norvegicus [8] = assay: Dose normalized AUC in Sprague-Dawley rat at 3 mg/kg, po administered as cassette dosing; type: ADME, organism-based; set-up: dose 3 mg/kg, route oral; settings: in vivo; in short: as §2
[9] = Volume of distribution at steady state in Sprague-Dawley rat at 1 mg/kg, iv and 3 mg/kg, po administered as cassette dosing; type: ADME, organism-based; settings: in vivo, read-out: Vdss
In short: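 Rats were dosed i.v. at 1 mg/kg in NMP/PEG200 (3:7) and p.o. at 3 mg/kg in CMC/water/Tween (0.5:99:0.5). PK parameters were derived from blood concentration–time curves for both routes.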

[10] = Drug uptake in blood of Lewis rat collagen-induced arthritis model at 10 mg/kg, po qd administered on day 15 post immunization measured at 4 hrs on day 18; type: ADME, organism-based; set-up: dose 10 mg/kg, route oral; settings: read-out: Drug uptake; in short: as §1
Canis familiaris [11] = species: Canis familiaris; assay: Hepatotoxicity in dog assessed as bile plugs measured for 4 weeks by GLP study; type: toxicity, organism-based, Canis lupus familiaris; settings: in vivo, 672 h
[12] = target: T2, Mitogen-activated protein kinase kinase kinase 2 (Homo sapiens, UniProt Q9Y2U5); assay: Competitive binding affinity to human MAP3K2
T2 sequence (Q9Y2U5 whole entry): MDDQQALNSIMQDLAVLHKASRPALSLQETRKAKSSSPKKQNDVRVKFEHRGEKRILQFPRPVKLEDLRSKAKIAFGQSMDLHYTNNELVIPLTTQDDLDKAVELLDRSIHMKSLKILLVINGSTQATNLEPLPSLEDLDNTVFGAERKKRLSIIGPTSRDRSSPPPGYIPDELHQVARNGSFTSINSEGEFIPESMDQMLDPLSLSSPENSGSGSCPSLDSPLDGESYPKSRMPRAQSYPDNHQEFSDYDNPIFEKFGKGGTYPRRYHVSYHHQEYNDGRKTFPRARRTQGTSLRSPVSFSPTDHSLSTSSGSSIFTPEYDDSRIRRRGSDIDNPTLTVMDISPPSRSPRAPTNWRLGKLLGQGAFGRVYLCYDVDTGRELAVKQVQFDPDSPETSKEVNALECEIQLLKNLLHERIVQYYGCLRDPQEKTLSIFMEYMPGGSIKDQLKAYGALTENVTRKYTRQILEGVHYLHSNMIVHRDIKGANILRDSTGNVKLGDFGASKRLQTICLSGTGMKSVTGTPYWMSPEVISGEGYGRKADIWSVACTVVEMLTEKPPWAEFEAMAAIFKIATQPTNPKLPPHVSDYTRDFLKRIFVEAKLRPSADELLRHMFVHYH

Canis familiaris [13] = species: Canis familiaris; assay: Toxicity in dog assessed as prolongation of QT interval by telemetry study; type: organism-based, Canis lupus familiaris; settings: in vivo
Canis familiaris [14] = assay: Dose normalized Cmax in Beagle dog at 0.1 mg/kg, iv and 0.3 mg/kg, po; type: ADME, organism-based, Canis lupus familiaris; settings: in vivo
In short: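 One-in-one dosing in Beagle dogs: i.v. 0.1 mg/kg in NMP/PEG200 (3:7); p.o. 0.3 mg/kg in MC/water (0.5:99.5). Exposure values dose normalized.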

[15] = target: Voltage-gated inwardly rectifying potassium channel KCNH2 (Homo sapiens, UniProt Q12809); assay: Inhibition of human ERG by GLP study
Sequence of Voltage-gated inwardly rectifying potassium channel KCNH2 (Q12809 whole entry): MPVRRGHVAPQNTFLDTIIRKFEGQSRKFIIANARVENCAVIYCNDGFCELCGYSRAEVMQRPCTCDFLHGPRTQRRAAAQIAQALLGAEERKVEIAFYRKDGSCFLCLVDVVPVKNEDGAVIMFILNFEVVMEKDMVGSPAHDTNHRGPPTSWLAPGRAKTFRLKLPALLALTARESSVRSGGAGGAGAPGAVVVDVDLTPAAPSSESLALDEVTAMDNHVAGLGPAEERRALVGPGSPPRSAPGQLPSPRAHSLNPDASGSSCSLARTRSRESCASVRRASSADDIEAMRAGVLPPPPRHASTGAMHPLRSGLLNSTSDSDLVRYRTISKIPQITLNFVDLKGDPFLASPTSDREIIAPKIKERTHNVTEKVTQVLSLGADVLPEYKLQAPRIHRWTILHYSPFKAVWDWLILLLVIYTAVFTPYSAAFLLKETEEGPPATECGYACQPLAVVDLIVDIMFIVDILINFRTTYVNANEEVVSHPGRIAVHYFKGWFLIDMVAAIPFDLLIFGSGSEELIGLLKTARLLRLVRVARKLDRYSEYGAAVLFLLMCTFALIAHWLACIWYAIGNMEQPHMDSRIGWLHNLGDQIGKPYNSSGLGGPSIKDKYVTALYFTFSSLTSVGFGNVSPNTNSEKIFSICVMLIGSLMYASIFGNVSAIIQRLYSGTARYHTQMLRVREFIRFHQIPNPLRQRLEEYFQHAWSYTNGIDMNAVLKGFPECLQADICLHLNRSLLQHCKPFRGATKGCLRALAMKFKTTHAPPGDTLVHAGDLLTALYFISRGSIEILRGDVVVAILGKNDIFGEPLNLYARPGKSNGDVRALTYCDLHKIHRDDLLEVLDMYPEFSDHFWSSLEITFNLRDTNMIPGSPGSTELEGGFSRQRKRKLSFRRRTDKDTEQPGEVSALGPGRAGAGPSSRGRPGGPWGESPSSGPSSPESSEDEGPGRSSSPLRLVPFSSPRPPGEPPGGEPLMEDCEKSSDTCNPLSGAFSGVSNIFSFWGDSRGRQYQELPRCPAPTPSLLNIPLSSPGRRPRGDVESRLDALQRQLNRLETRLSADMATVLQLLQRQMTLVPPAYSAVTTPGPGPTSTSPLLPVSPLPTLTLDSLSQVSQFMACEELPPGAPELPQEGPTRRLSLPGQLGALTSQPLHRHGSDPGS

- concentration at 24 h [1]: 35 nM
- Kd [2]: 71 nM
- IC50 (Rattus norvegicus [3]): 189 nM
- concentration at 4 h [4]: 1100 nM
- bioavailability [5]: 54%
- AUC/dose (Rattus norvegicus [6]): 1459 nM·h
- AUC/dose (Rattus norvegicus [8]): 877 nM·h
- Vd [9]: 16.4 L/kg
- concentration at 4 h [10]: 866 nM
- Kd [12]: 140 nM
- Cmax/dose (Canis familiaris [14]): 139 nM
Structure (SMILES): NC(=O)c1nnc(N[C@@H]2CCCC[C@@H]2N)nc1Nc1cccc2cc[nH]c12
- Activity (Rattus norvegicus [7]): Active
- Activity (Canis familiaris [11]): Toxic
- Activity (Canis familiaris [13]): Non-toxic
- IC50 [15]: 5000 nM
